Measurements from ChEMBL document CHEMBL1926618, “Homosecoiridoids from the flower buds of Lonicera japonica” (2011).
The source made the active and inactive calls. The rule behind the calls is not given here.

Legend:
[1] = biological target: Signal transducer and activator of transcription 3 (Homo sapiens) (UniProt P40763); test: Inhibition of STAT-3 activity in HELF cells at 10 uM; format: cell-based
Procedure, shortened: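 HELF cells grown in DMEM with 10% FCS under humidified 5% CO2, transfected with pSTAT-3-TA-luc firefly luciferase reporter plasmid by lipofectamine 2000. After 24 h, treated in 5% FBS with compound or DMSO for 24 h. Luciferase activity read in cell lysates by luminometer; activity expressed relative to DMSO-treated transfected cells set at 100%.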

[2] = Antiinflammatory activity in rat polymorphonuclear leukocytes assessed as inhibition of platelet-activating factor-induced glucuronidase release at 10 uM preincubated for 15 mins before challenge by spectrophotometry; format: functional
A549 = test: Cytotoxicity against human A549 cells at 10 uM after 96 hrs by MTT assay; format: functional, cell-based
BGC-823 = test: Cytotoxicity against human BGC823 cells at 10 uM after 96 hrs by MTT assay; format: functional, cell-based
MCF7 = test: Cytotoxicity against human MCF7 cells at 10 uM after 96 hrs by MTT assay; format: functional, cell-based
Bel-7402 = test: Cytotoxicity against human Bel7402 cells at 10 uM after 96 hrs by MTT assay; format: functional, cell-based
KETR3 = test: Cytotoxicity against human Ketr3 cells at 10 uM after 96 hrs by MTT assay; format: functional, cell-based
HCT-8 = test: Cytotoxicity against human HCT8 cells at 10 uM after 96 hrs by MTT assay; format: functional, cell-based
PC-12 = test: Neuroprotective activity against glutamate-induced neurotoxicity in rat PC12 cells at 10 uM preincubated for 24 hrs prior challenge measured after 24 hrs by MTT assay; format: functional, cell-based
Liver microsomes = test: Antioxidant activity against Fe2+-cystine induced lipid peroxidation in rat liver microsomes at 10 uM; format: functional; details: Microsome
[3] = biological target: T1, Tyrosine-protein phosphatase non-receptor type 1 (Homo sapiens) (UniProt P18031); test: Inhibition of GST-tagged human PTP1B PTPase activity using p-NPP as substrate at 10 uM after 10 mins by spectrophotometry
T1 sequence (whole entry): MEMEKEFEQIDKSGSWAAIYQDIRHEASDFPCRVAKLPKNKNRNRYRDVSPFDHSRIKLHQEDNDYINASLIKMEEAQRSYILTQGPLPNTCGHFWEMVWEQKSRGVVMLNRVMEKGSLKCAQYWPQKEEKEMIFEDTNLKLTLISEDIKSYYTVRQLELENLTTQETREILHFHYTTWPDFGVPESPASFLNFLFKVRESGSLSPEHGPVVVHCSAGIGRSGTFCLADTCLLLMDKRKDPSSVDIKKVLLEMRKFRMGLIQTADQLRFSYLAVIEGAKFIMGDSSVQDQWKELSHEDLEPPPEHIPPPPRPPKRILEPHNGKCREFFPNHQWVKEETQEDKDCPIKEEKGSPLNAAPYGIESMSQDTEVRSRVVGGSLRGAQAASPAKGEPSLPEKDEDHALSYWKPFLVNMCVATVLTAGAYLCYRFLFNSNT

[4] = system: Human immunodeficiency virus 1; test: Antiviral activity against HIV1 infected in 293T cells at 10 uM pretreated for 15 mins prior infection measured after 48 hrs by luciferase reporter gene assay; format: functional, organism-based

Chain of Signal transducer and activator of transcription 3 (Homo sapiens) (P40763 whole entry): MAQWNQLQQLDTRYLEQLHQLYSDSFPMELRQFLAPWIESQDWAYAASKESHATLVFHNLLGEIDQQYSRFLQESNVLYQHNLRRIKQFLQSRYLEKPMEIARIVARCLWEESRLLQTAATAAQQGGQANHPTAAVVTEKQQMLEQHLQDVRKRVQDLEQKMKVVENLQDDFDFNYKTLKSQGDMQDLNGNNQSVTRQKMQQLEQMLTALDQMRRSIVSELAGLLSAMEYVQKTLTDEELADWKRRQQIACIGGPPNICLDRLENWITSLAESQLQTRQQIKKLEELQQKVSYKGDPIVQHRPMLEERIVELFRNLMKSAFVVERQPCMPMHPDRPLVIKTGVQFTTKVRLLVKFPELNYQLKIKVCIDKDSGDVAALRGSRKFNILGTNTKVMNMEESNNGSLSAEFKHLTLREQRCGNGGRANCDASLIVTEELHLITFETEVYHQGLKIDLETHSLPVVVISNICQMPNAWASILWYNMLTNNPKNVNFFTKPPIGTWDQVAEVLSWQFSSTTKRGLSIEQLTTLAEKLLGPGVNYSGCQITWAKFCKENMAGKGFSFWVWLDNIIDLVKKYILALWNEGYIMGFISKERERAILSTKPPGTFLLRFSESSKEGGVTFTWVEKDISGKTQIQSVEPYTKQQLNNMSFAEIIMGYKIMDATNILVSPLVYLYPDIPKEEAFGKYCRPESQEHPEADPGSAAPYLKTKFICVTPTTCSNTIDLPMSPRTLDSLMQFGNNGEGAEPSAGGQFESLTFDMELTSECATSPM

| inhibition [1] [%] | inhibition [3] | Structure (SMILES) | inhibition at 10 µM [2] [%] | Activity (A549) | Activity (BGC-823) | Activity (MCF7) | Activity (Bel-7402) | Activity (KETR3) | Activity (HCT-8) | Activity (PC-12) | Activity (Liver microsomes) | Activity [4] |
| --- | --- | --- | --- | --- | --- | --- | --- | --- | --- | --- | --- | --- |
| 25.8 | inactive | C=C[C@H]1[C@H](O[C@@H]2O[C@H](CO)[C@@H](O)[C@H](O)[C@H]2O)OC=C2C(=O)O[C@@H](/C(=C(/O)C(=O)O)c3ccccc3)C[C@H]21 [LONIPHENYRUVIRIDOSIDE B] | < 30 | inactive | inactive | inactive | inactive | inactive | inactive | inactive | inactive | inactive |
| 30.9 | inactive | C=C[C@H]1[C@H](O[C@@H]2O[C@H](CO)[C@@H](O)[C@H](O)[C@H]2O)OC=C2C(=O)O[C@H](/C(=C(/O)C(=O)O)c3ccccc3)C[C@@H]21 [LONIPHENYRUVIRIDOSIDE C] | < 30 | inactive | inactive | inactive | inactive | inactive | inactive | inactive | inactive | inactive |
| 45.7 | inactive | O=C(O)C1=CO[C@@H](O[C@@H]2O[C@H](CO)[C@@H](O)[C@H](O)[C@H]2O)[C@H]2[C@@H]1C[C@@H]1C[C@H]2OC=C1c1ccccc1 [LONIPHENYRUVIRIDOSIDE A] | < 30 | inactive | inactive | inactive | inactive | inactive | inactive | inactive | inactive | inactive |
